One data set deals with HT-29. The experiment in a line: Antiproliferative activity against human HT-29 cells assessed as reduction in cell viability after 72 hrs by MTS assay. It counts as functional, cell-based. To be noted: HT-29, 72 h. The essentials:
(§1)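 Cells plated at 2000/well, cultured overnight, then exposed to a range of compound concentrations for 72 h. MTS reagent added for 1–4 h at 37 °C and absorbance read at 490 nm. Cultured in RPMI 1640 or DMEM with 10% heat-inactivated FBS under 5% CO2. Data are the mean of three determinations.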

A further data set concerns SW-620. The experiment in a line: Antiproliferative activity against human SW620 cells assessed as reduction in cell viability after 72 hrs by MTS assay. Type of data set: functional, cell-based. To be noted: SW-620, 72 h. The essentials: as §1
In a further data set the test system is MOLT-4. Nature of the data set: Antiproliferative activity against human MOLT4 cells assessed as reduction in cell viability after 72 hrs by MTS assay. It counts as functional, cell-based. Particulars: MOLT-4, 72 h. The procedure, abridged: as §1
For data set [1], the system named is NCI-H1975. The experiment in a line: Antitumour activity against human NCI-H1975 cells xenografted in Balb/c mouse assessed as reduction in tumour size at 8 mg/kg, ip administered 3 times per week and measured on day 25 (reference value: 1749 +/- 234.5 mm3). It counts as functional.
The subject of data set [2] is CL1-0. Nature of the data set: Induction of apoptosis in human CL1-0 cells assessed as PARP cleavage at 20 nM by immunoblotting analysis. Type of data set: functional, cell-based. To be noted: TDE = time-dependent effect.
The test system of data set [3] is CL1-0. Nature of the data set: Induction of apoptosis in human CL1-0 cells assessed as cleaved caspase 3 expression at 20 nM by immunoblotting analysis. It counts as functional, cell-based. To be noted: TDE = time-dependent effect.
Data set [4] has as its system NCI-H1975. Nature of the data set: Induction of apoptosis in human NCI-H1975 cells assessed as cleaved caspase 3 expression at 40 nM by immunoblotting analysis. Type of data set: functional, cell-based. Particulars: TDE = time-dependent effect.
Data set [5] has as its system CL1-0. Nature of the data set: Induction of apoptosis in human CL1-0 cells assessed as cleaved caspase 9 after 24 hrs by immunoblotting analysis. It counts as functional, cell-based.
Data set [6] has as its system CL1-0. The experiment in a line: Induction of mitotic arrest in human CL1-0 cells assessed as increase in cyclin B1 expression at 20 to 40 nM after 24 hrs by immunoblotting analysis. It counts as functional, cell-based.
Data set [7] relates to CL1-0. The experiment in a line: Induction of cell cycle arrest in human CL1-0 cells assessed as accumulation at mitotic phase after 24 hrs by high content imaging analysis. Type of data set: functional, cell-based. The procedure, abridged: (§2)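 Cells exposed for 24 h, stained for phospho-histone H3 (S10), and imaged by high-content imaging. Mitotic index taken as the fraction of p-HH3-positive cells. Mean ± SD.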

For data set [8], the system named is NCI-H1975. The experiment in a line: Induction of cell cycle arrest in human NCI-H1975 cells assessed as accumulation at mitotic phase after 24 hrs by high content imaging analysis. It counts as functional, cell-based. The procedure, abridged:
as §2

Data set [9] has as its system NCI-H1975. The experiment in a line: Induction of morphological changes in human NCI-H1975 cells assessed as disruption of mitotic spindle arrangement at 40 nM after 6 hrs by DAPI staining based DAPI staining based confocal microscopic analysis. It counts as functional, cell-based. The procedure, abridged:
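Cells exposed for 6 h, fixed in 3.7% paraformaldehyde, permeabilized with 0.1% Triton X-100. Stained with anti-α-tubulin (1:1000) overnight at 4 °C, FITC secondary 1 h at 37 °C, nuclei counterstained with DAPI. Imaged by confocal laser scanning microscopy.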

In data set [10] the target is Tubulin alpha (Homo sapiens) (UniProt P0DPH7+P68366+Q71U36+P68363+Q9BQE3+Q6PEY2+A6NHL2+Q9NY65). The experiment in a line: Induction of microtubule depolymerization in human NCI-H1975 cells assessed as increase in alpha tubulin soluble form by immunoblot analysis. It counts as cell-based. The procedure, abridged: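 Lysate spun at 16,000 rpm for 15 min at room temperature. Soluble (monomer) and particulate (polymer) fractions immunoblotted for α-tubulin.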

The target in data set [11] is T1, Tubulin (Homo sapiens) (UniProt P68371+Q9H4B7+P0DPH7+P68366+Q13509+Q71U36+P04350+Q3ZCM7+P07437+P68363+Q9BQE3+Q6PEY2+Q13885+Q9BVA1+Q9BUF5). Nature of the data set: Binding affinity to tubulin (unknown origin) assessed as increase in Beta-col fragment production at 100 uM after 30 mins by coomassie brilliant blue staining based trypsin proteolysis assay. It counts as protein-complex assay. The procedure, abridged: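 Tubulin (1 mg/mL) preincubated with 100 µM compound for 30 min at 30 °C in 0.1 M MES, 1 mM MgCl2, 1 mM EGTA, pH 6.9. Trypsin added at 25 µg/mL (1:40 w/w) for 10 min on ice. Fragments resolved on 15% SDS-PAGE, stained with Coomassie and quantified by densitometry.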

Data set [12] deals with T1, Tubulin (Homo sapiens). The experiment in a line: Binding affinity to tubulin (unknown origin) assessed as reduction in colchicine fluorescence after 1 hr in presence of colchicine by fluorescence based assay. It counts as protein-complex assay. The essentials: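 Tubulin (3 µM) mixed with colchicine (3 µM) and incubated with varying compound concentrations in PEM buffer, pH 6.9, for 1 h at 37 °C. Fluorescence read at ex 365/em 435 nm; mean ± SD.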

For data set [13], the system named is NCI-H1975. Nature of the data set: Induction of apoptosis in human NCI-H1975 cells assessed as increase in cyclin B1 expression at 25 to 50 nM after 24 hrs by immunoblotting analysis. It counts as functional, cell-based.
Data set [14] has as its system NCI-H1975. Nature of the data set: Antitumour activity against human NCI-H1975 cells xenografted in Balb/c mouse assessed as tumour size at 8 mg/kg, ip administered three times per week and measured on day 21 (reference value: 2153 +/- 126.3 mm3). It counts as functional. The essentials: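 H1975 tumours grown in the right flank of 6-week-old BALB/c nude mice. DMSO vehicle or 4 or 8 mg/kg compound in DMSO given ip three times weekly. Tumour volume calculated as 0.5W²L before each dose and compared on day 21.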

Data set [15] in a line: Toxicity in Balb/c mouse xenografted with human MDA-MB-231 cells assessed as effect on body mass at 4 to 8 mg/kg, ip administered 3 times per week for 35 days. It counts as organism-based. Particulars: in vivo, 840 h. The procedure, abridged:
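MDA-MB-231 tumors established in right flank of 6-week-old BALB/c nude mice; once established, 4 or 8 mg/kg compound in DMSO, or DMSO vehicle, injected intraperitoneally three times weekly. Body mass measured before each injection.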

Data set [16] in a line: Antitumour activity against human KBtax cells xenografted in Balb/c mouse assessed as reduction in tumour size at 8 mg/kg, ip administered 3 times per week and measured after 21 days (reference value: 1109 +/- 128.3 mm3). Type of data set: functional.
Data set [17] in a line: Toxicity in Balb/c mouse xenografted with human KBtax cells assessed as effect on body mass at 8 mg/kg, ip administered 3 times per week and measured after 21 days. It counts as organism-based. Particulars: in vivo, 504 h. The essentials:
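KBtax cells (1×10^7) injected subcutaneously into right flank of 6-week-old BALB/c nude mice; after tumor establishment, compounds dissolved in DMSO given intraperitoneally three times a week for 21 days alongside DMSO vehicle group (n = 5 per group). Body mass recorded before each dose.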

The target in data set [18] is ATP-dependent translocase ABCB1 (Homo sapiens, UniProt P08183). The experiment in a line: Inhibition of P-gp efflux in human KBtax cells at 30 to 120 nM after 1 hr by flow cytometry. It counts as cell-based. The procedure, abridged:
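KBtax cells (2.5×10^5 per test) loaded with rhodamine in cold medium on ice for 1 h. Then resuspended in 37 °C medium with compound and held 1 h at 37 °C for efflux. Retained fluorescence measured by flow cytometry; verapamil used as P-gp inhibitor reference.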

The species named for data set [19] is Homo sapiens. The experiment in a line: Induction of apoptosis in human KBtax cells assessed as cleaved caspase-9 at 30 to 60 nM after 24 hrs by immunoblotting analysis. Type of data set: functional, cell-based.
The species entered for data set [20] is Homo sapiens. The experiment in a line: Induction of mitotic arrest in human KBtax cells assessed as increase in cyclin-B1 expression at 30 to 60 nM after 24 hrs by immunoblotting analysis. Type of data set: functional, cell-based.

Activity calls are given as the source filed them. The rule behind the calls is not given here.

The record followed here is ChEMBL document CHEMBL4359883, “4(1H)-quinolone derivatives overcome acquired resistance to anti-microtubule agents by targeting the colchicine site of β-tubulin” (Eur J Med Chem, 2019).

ATP-dependent translocase ABCB1, sequence (P08183 whole entry): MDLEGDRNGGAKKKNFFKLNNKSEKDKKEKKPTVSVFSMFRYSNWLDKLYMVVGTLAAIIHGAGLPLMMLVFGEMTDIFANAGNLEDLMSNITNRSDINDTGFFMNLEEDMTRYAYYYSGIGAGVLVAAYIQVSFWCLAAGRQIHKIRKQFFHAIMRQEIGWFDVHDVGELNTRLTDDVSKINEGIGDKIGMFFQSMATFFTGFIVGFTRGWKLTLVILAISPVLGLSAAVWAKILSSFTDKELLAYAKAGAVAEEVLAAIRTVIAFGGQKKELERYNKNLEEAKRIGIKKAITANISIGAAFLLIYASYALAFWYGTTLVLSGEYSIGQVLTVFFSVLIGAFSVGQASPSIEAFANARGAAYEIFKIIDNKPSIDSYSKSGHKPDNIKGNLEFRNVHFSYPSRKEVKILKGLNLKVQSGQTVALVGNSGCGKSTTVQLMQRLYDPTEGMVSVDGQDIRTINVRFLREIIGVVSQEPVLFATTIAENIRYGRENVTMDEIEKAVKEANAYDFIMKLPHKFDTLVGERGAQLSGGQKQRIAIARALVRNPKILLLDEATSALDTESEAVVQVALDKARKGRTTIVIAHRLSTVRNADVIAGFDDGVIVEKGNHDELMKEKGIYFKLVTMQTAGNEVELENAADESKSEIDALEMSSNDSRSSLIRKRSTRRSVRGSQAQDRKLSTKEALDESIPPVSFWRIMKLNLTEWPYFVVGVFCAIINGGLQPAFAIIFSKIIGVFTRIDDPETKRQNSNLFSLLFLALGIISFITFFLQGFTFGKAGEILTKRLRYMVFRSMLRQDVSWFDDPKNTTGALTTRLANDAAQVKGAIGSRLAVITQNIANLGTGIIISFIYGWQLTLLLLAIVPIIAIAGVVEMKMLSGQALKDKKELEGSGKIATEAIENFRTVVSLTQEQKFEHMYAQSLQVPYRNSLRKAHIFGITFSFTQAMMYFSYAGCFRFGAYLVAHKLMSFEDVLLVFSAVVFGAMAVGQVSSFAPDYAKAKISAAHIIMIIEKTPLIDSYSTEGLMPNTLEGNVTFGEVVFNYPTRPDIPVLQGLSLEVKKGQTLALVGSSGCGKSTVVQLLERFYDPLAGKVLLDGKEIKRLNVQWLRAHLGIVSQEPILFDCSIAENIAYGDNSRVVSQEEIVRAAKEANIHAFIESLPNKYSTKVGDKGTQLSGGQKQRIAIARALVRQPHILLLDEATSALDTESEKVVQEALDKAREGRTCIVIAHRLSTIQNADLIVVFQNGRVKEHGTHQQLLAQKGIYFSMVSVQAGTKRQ

With `CCOC(=O)c1ccc2nc(-c3ccccc3)cc(O)c2c1`, the results for the IC50 with HT-29, with SW-620 and in the data set with MOLT-4 were 48 nM, 35 nM and 38 nM, respectively. The Activity in the data set on NCI-H1975 [1] is 587.2 mm3; with CL1-0 [2] it was “Tde”; with CL1-0 [3], “Tde”; in the data set with NCI-H1975 [4], “Tde”; in the data set on CL1-0 [5], “Dose-dependent effect”; with CL1-0 [7], “Dose-dependent effect”. The Activity entry in the data set with NCI-H1975 [8] and on Tubulin (Homo sapiens) [12] was “Dose-dependent effect” in each case. The outcome (in the data set with CL1-0 [6]; with NCI-H1975 [9]; in [10]; at Tubulin (Homo sapiens) [11]) was Active.
Regarding `CCOC(=O)c1ccc2[nH]c(-c3cccc(F)c3)cc(=O)c2c1`, the outcome with NCI-H1975 [13], in the data set listed under Homo sapiens [19] and in the data set filed under Homo sapiens [20] was Active. For the same compound, the Activity is 972.5 mm3 with NCI-H1975 [14], “Non-Toxic” in [15], 528.4 mm3 in [16] and “Non-Toxic” in data set [17]. In addition, the “inhibition (INH)” value in [18] is recorded as “Not Active”.
